# SUMO1 PPI mod: modulators of SUMO1 protein-protein interactions, primary screen, biochemical, uHTS. SUMO1 binding to a labelled peptide, TR-FRET, 1 h. inhibition, % at 20 µM. Small ubiquitin-related modifier 1 (Homo sapiens), P63165. 360,000 compounds, 0.33% hits. AID 602429, 2012; in the data active = inhibition above about 37%
# Target sequence (P63165 whole entry, looked up): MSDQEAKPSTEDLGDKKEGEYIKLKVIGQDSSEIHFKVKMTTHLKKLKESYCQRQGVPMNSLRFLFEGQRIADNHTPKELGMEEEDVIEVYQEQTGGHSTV
# Scp-1 inhibitor: Scp-1 phosphatase inhibitors, primary screen, biochemical, colorimetric, uHTS; Carboxy-terminal domain RNA polymerase II polypeptide A small phosphatase 1 (Homo …; Recombinant Scp1, phosphopeptide, malachite green phosphate absorbance; inhibition, % at 20 µM; 340,000 compounds, 0.88% hits;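 active = inhibition above about 50% at 20 µM, limit read from the data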;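 also: plate controls were DMSO wells with enzyme for no effect and wells lacking enzyme for full effect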
# Target sequence (Q9GZU7 76-261 limits assumed): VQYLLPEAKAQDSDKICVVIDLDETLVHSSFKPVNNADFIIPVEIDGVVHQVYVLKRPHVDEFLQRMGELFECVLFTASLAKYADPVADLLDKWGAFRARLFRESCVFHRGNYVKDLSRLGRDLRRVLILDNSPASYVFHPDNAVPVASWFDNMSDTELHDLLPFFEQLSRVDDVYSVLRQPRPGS
#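 assay system = SCP-1 phosphatase catalytic domain, residues 76-261 | buffer or medium = 50 mM Tris acetate pH 5.5, 0.005% Tween-20, 10 mM MgCl2 | incubation = enzyme reaction 45 min at room temperature, colour 5 min, stabilisation 30 min | signal = Phosphate-binding colour reagent, absorbance read at 630 nm | measure = % inhibition at 20 µM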
# LMPTP block: LMPTP phosphatase inhibitors, primary screen, biochemical, fluorescence intensity, uHTS; AID 651560, 2012; 360,000 compounds, 0.22% hits; recombinant LMPTP-A, OMFP fluorogenic substrate; inhibition, % at 20 µM; Low molecular weight phosphotyrosine protein phosphatase (Homo sapiens), P24666;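 active = compounds that cut the enzyme signal by at least half of the control window in the single-dose screen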;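 also: plate controls were DMSO wells with enzyme plus substrate for no effect and substrate without enzyme for full effect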
# Target sequence (P24666 whole entry, looked up): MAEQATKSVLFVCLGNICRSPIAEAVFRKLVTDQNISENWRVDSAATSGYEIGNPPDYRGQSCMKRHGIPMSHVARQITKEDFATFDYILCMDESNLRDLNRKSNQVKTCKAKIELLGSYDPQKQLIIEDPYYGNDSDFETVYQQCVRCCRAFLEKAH
#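 Material: LMPTP-A; amount: 0.625 nM enzyme; doses: single 20 µM dose; times: reaction 50 min, room temperature, dark; technique: fluorescence intensity of OMFP turnover product; benchmarks: no-enzyme and uninhibited controls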
# STEP inh: STEP phosphatase inhibitors, primary screen, biochemical, fluorescence intensity, uHTS; Tyrosine-protein phosphatase non-receptor type 5 (Homo sapiens), P54829; recombinant STEP, OMFP fluorogenic substrate; inhibition, % at 20 µM; 360,000 compounds, 0.25% hits;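 active = inhibition at 20 µM, scaled per plate between control wells, above about 37%, limit read from the data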;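 also: 0% = DMSO with enzyme and substrate and 100% = substrate only without enzyme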
#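 Also added – OMFP at 25 µM · Test system – STEP tyrosine phosphatase · Technique – FITC-channel fluorescence of OMFP product · Schedule – 20 min at room temperature, dark · Evaluation – control-normalized % inhibition with plate pattern correction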
# DSG3 Ab inh: inhibitors of pemphigus antibody binding to DSG3, primary screen, biochemical, bead-based, flow cytometry, scFv-GFP | DSG3-coupled beads, scFv-anti-DSG3-GFP binding; active compounds read low | binding (percent of control), % at 10 µM | 310,000 compounds, 0.48% hits | Desmoglein-3 (Homo sapiens), P32926;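 active = binding more than 3 SD below its plate's average and above zero; inconclusive = below that plate limit but binding exactly zero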;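 also: hits lower antibody fragment binding to DSG3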
# Scp-1 conf: Scp-1 phosphatase inhibitors, retest, confirmation, biochemical, colorimetric, single concentration | 2,500 compounds, 61% hits | recombinant SCP-1 catalytic domain, phosphate release, malachite green absorbance | AID 540281, 2011 | shares compounds with Scp-1 inhibitor | inhibition, % at 20 µM;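 also: plate controls were DMSO with enzyme for no effect and buffer wells lacking enzyme for full effect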
# MG interference: colorimetric readout interference by compounds, confirmation, artefact control for Scp-1 inhibitor project, biochemical, single concentration; shares compounds with Scp-1 inhibitor; Colorimetric interference counterscreen, malachite green absorbance 630 nm; apparent inhibition (interference), % at 20 µM; 2,500 tested, under 10 active; AID 540313, 2011;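 also: compounds added after enzyme reaction finished so only phosphate colour detection is probed; plate controls were DMSO wells with completed Scp-1 reaction for no effect and substrate wells lacking enzyme for full effect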
# Scp1 DSF: Scp-1 binding by thermal shift, confirmation, orthogonal assay for Scp-1 inhibitor project, biophysical, differential scanning fluorimetry. shares compounds with Scp-1 inhibitor. thermal shift relative to vanadate control, % at 40 µM. 1,500 compounds, 25% hits. AID 540329, 2011. Recombinant SCP1, Sypro Orange thermal shift Tm;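 active = substances whose mean melting-temperature shift, as a percentage of the reference inhibitor's shift, reaches about 5.3%, limit read from the data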;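 also: 0% = Tm of DMSO wells and 100% = Tm with sodium orthovanadate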
# Starred values were filed as active, the others as inactive; ? = inconclusive; . = no result given. An excerpt weighted towards active compounds, which were near 1.7% of everything screened.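 The calls were made as follows, unless noted: active = inhibition of at least 30% at 20 µM; inactive = the rest.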
SMILES,SUMO1 PPI mod,Scp-1 inhibitor,LMPTP block,STEP inh,DSG3 Ab inh,Scp-1 conf,MG interference,Scp1 DSF
CN(C)CCOc1ccccc1-c1ccccc1,0,76*,-3,1,.,-14,-10,.
CC(=O)Oc1ccc(C(=O)Nc2cc(NC(=O)c3ccc(OC(C)=O)cc3)cc(C(=O)NC(C)(C)C)c2)cc1,14,-7,-1,0,101,.,.,.
O=[N+]([O-])c1ccccc1S(=O)(=O)N1CCN(Cc2ccccc2)CC1,-4,2,-1,1,111,.,.,.
COc1ccc(OC)c(/C=N/NC(=O)CC2C(=O)NN=C2C)c1 (stereo not given),-8,-2,0,-1,99,2,-6,.
COc1ccc([C@@H]2CC(=O)c3c(O)cc(O[C@@H]4O[C@H](CO[C@@H]5O[C@@H](C)[C@H](O)[C@@H](O)[C@H]5O)[C@@H](O)[C@H](O)[C@H]4O)cc3O2)cc1O,12,62*,-1,3,105,39*,-13,-7
CC(C)CCN1C(=O)c2ccccc2C1C(=O)NCc1cccnc1 (stereo not given),1,-7,0,0,.,.,.,.
CCOC(=O)CCn1nc(-c2ccc(Cl)cc2)cc1N,3,89*,1,1,96,-19,-16,.
O=C(Nc1ccc(-c2nc3ccccc3s2)c(O)c1)C1=COCCO1,2,98*,53*,22,89,71*,-7,9.9*
O=C(CSc1nccc(=O)[nH]1)NCc1ccco1,27,93*,1,10,93,69*,-3,3
Cc1cc(C)n(CCCNC(=O)C2CC(=O)N(Cc3ccccc3)C2)n1 (stereo not given),-2,-3,-4,-2,101,-3,-4,.
COc1ccc(Cn2c(-c3ccco3)nc3oc4cc(OC)ccc4c(=O)c3c2=O)cc1,16,79*,33,9,103,68*,-10,-2
O=C(Nc1ccccc1C(=O)O)c1ccc2c(c1)C(=O)N(c1cccc([N+](=O)[O-])c1)C2=O,-6,1,16,20,103,.,.,.
CCN(C(=O)CSc1ncccn1)c1c(N)n(Cc2ccccc2)c(=O)[nH]c1=O,-1,-3,0,-3,116,.,.,.
COc1ccc(CNC(=O)CN(C)S(=O)(=O)c2ccc3c(c2)n(C)c(=O)c(=O)n3C)cc1,5,-6,-1,0,99,-8,-12,.
CN(C(=O)CCN1C(=O)/C(=C/c2ccccc2)SC1=S)C1CCS(=O)(=O)C1 (stereo not given),80*,76*,15,14,101,19,0,.
CC(C)[C@H](NS(=O)(=O)c1cccc(Cl)c1)C(=O)OCC(=O)NC(=O)CN1CCCC1=O,6,57*,9,18,96,42*,-12,-5
O=C(Nc1ccccn1)C1CCN(C(=O)Nc2ccccc2)CC1,0,-5,-1,-1,97,.,.,.
Cc1cc(Cn2nc(C(=O)NCC3CC3)cc2-c2ccccc2)on1,1,-5,0,2,103,.,.,.
Cc1cc(Nc2ccc(Cl)cc2)n(-c2ccccc2)n1,0,15,2,-1,104,.,.,.
Cc1ccc(C(CCNC(C)c2cccs2)c2ccco2)cc1 (stereo not given),-3,0,0,2,.,.,.,.
O=C(NC(=S)Nc1cccc(S(=O)(=O)NC2=NCCC2)c1)c1cc(-c2ccco2)nc2ccccc12,22,-6,15,5,104,.,.,.
O=C(NCCc1c[nH]c2ccccc12)c1cc(Cl)c2c(c1)OCO2,7,52*,3,0,.,-3,-10,.
CC1CC(C)(C)NC(=S)N1CCC(=O)NCCc1ccc(Cl)cc1 (stereo not given),3,2,-1,-4,114,.,.,.
O=S(=O)([O-])CCC[n+]1ccc(Oc2ccccc2)cc1,-3,95*,-2,6,124,94*,0,-25
Nn1c(SCC(=O)NCCN2C(=O)CSC2=O)nnc1-c1ccc(OC(F)F)cc1,6,-8,0,0,96,.,.,.
SMILES,SUMO1 PPI mod,Scp-1 inhibitor,LMPTP block,STEP inh,DSG3 Ab inh,Scp-1 conf,MG interference,Scp1 DSF
Cc1cc(/C=C2\SC(=O)N(CC(=O)Nc3ccccc3F)C2=O)c(C)n1C,4,5,0,3,97,.,.,.
OCC1OC(Oc2cccc3ccccc23)C(O)C(O)C1O (stereo not given),-3,-16,-1,3,95,.,.,.
COc1ccccc1NS(=O)(=O)c1ccc(C)c(C(=O)N2CCN(c3ccc(O)cc3)CC2)c1,-4,4,-3,1,95,.,.,.
CC[n+]1c(/C=C/Nc2ccccc2)sc2ccccc21,-13,109*,-2,1,190,14,-13,.
CCOC(=O)C1CCN(c2c(Nc3ccc(C)c(C)c3)c(=O)c2=O)CC1,-6,-7,1,-1,87,.,.,.
CCN(CC(=O)Nc1c(F)cccc1F)C(=O)CCc1nc2sc3c(c2c(=O)[nH]1)CCCC3,23,65*,20,10,102,59*,-22,9.0*
CC1=NNC(=O)C1CCC(=O)N/N=C/c1ccco1 (stereo not given),-4,-4,-2,-4,92,46*,-14,-21
COc1cc(/C=C/c2cc[n+](C)cc2)ccc1OCC(=O)Nc1ccccc1,-56,77*,-2,0,104,89*,-6,-16
Cc1ccc(-n2nnnc2-c2cnc(-c3cccnc3)nc2C(F)(F)F)cc1,-3,-4,-1,2,.,.,.,.
Cc1ccc(CCNC(=O)CCNS(=O)(=O)c2ccc3c(c2)oc(=O)n3C)cc1,2,-2,-1,-2,97,-3,-1,.
CC1(C(O)(C#CC[N+]2(C)CCCCC2)c2ccccc2)CCCC1 (stereo not given),0,98*,0,-1,94,94*,-8,-7

# Compound activity (PubChem)
